Source: ChEMBL document CHEMBL2424628, “Discovery of potent and selective nonsteroidal indazolyl amide glucocorticoid receptor agonists” (Bioorg Med Chem Lett, 2013)

Key:
[1] = biological target: T1, Glucocorticoid receptor (Homo sapiens) (UniProt P04150); assay: Transactivation of glucocorticoid receptor ligand binding domain (unknown origin) transfected in human HeLa cells assessed as activation of NP-1 by GAL4 luciferase reporter gene assay relative to dexamethasone; type: cell-based
T1 sequence (whole entry): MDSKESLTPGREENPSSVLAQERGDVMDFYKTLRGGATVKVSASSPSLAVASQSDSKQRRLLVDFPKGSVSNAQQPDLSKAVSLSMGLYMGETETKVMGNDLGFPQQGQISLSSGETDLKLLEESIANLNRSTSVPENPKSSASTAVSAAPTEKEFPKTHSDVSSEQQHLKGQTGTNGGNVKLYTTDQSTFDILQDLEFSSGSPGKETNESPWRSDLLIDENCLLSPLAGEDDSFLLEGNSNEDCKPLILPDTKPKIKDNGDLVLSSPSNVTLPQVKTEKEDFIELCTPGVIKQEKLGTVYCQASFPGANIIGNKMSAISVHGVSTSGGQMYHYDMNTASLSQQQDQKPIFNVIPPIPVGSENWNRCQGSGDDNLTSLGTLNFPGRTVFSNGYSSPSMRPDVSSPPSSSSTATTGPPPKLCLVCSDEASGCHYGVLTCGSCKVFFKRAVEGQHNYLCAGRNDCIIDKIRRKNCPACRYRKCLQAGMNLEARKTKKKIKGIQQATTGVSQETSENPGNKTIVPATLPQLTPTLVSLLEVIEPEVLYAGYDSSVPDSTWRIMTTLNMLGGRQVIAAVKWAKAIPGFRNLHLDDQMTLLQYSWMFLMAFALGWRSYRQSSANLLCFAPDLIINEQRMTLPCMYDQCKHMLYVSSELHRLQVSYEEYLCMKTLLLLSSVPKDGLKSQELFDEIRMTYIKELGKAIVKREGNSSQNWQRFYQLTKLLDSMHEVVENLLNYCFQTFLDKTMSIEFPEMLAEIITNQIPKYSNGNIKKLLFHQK
Method in brief: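 HeLa line (NP-1) stably transfected with a GR ligand binding domain chimera in a GAL4 luciferase reporter system, run in agonist mode. Direct GR-LBD activation read as increased luciferase activity. Means of two or more experiments in triplicate.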

Glucocorticoid receptor [2] = biological target: T2, Glucocorticoid receptor (Homo sapiens, UniProt P04150); assay: Transactivation of glucocorticoid receptor ligand binding domain (unknown origin) transfected in human HeLa cells assessed as activation of NP-1 by GAL4 luciferase reporter gene assay; type: cell-based
T2 sequence (P04150 whole entry): T1 sequence (whole entry)

[3] = biological target: T1, Glucocorticoid receptor (Homo sapiens); assay: Agonist activity at glucocorticoid receptor in human A549 cells assessed as inhibition of IL-1beta-induced NF-kappaB dependent E-selectin activation by luciferase reporter gene assay relative to dexamethasone; type: cell-based
[4] = biological target: T1, Glucocorticoid receptor (Homo sapiens); assay: Agonist activity at glucocorticoid receptor in human A549 cells assessed as inhibition of PMA-induced AP-1 activation by luciferase reporter gene assay relative to dexamethasone; type: cell-based
Method in brief: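 A549 lung epithelial cells stably carrying a luciferase reporter with 5 copies of the AP-1 response element; AP-1 induced with PMA (15 ng/ml). Compound inhibition of induction read as decreased luciferase. […] Means of two or more experiments in triplicate.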

Glucocorticoid receptor [5] = biological target: T2, Glucocorticoid receptor; assay: Agonist activity at glucocorticoid receptor in human A549 cells assessed as inhibition of PMA-induced AP-1 activation by luciferase reporter gene assay; type: cell-based
Glucocorticoid receptor [6] = biological target: T2, Glucocorticoid receptor; assay: Agonist activity at glucocorticoid receptor in human A549 cells assessed as inhibition of IL-1beta-induced NF-kappaB dependent E-selectin activation by luciferase reporter gene assay; type: cell-based
Glucocorticoid receptor [7] = biological target: T2, Glucocorticoid receptor; assay: Binding affinity to glucocorticoid receptor (unknown origin) by fluorescence polarization assay
Progesterone receptor = biological target: T3, Progesterone receptor (Homo sapiens, UniProt P06401); assay: Binding affinity to progesterone receptor (unknown origin) by fluorescence polarization assay
T3 sequence (P06401 whole entry): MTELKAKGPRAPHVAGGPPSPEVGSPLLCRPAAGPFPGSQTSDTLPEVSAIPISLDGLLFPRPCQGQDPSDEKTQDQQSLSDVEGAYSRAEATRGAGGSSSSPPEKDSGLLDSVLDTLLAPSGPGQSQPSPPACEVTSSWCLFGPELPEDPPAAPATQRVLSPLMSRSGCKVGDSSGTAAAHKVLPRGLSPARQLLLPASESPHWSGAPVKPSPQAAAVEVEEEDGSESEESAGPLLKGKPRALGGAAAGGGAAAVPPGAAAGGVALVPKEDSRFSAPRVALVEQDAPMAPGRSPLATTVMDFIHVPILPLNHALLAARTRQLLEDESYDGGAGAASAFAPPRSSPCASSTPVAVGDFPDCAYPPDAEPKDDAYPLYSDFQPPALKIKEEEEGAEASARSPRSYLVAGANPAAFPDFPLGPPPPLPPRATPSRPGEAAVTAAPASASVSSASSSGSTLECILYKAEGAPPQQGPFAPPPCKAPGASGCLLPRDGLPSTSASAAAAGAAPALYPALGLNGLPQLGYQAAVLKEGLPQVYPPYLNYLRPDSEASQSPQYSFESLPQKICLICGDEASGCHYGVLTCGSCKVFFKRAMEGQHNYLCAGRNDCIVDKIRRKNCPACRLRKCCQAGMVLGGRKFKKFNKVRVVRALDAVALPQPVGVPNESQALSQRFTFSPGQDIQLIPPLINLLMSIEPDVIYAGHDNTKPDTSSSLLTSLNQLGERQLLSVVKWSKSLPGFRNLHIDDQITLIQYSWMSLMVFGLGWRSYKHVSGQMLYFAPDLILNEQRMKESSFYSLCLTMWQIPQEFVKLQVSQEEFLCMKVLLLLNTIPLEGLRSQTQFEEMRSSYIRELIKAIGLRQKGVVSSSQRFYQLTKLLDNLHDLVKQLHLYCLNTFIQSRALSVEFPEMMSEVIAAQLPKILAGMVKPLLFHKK
Method in brief: (§1)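 Fluorescence polarization competition between test compound and a fluorescently labeled ligand for full-length receptor or its ligand binding domain. IC50 from a four-parameter logistic fit of the polarization signal, converted to Ki with Cheng–Prusoff […]. Means of duplicate experiments.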

Androgen receptor = biological target: T4, Androgen receptor (Homo sapiens, UniProt P10275); assay: Binding affinity to androgen receptor (unknown origin) by fluorescence polarization assay; method in brief: as §1
T4 sequence (P10275 whole entry): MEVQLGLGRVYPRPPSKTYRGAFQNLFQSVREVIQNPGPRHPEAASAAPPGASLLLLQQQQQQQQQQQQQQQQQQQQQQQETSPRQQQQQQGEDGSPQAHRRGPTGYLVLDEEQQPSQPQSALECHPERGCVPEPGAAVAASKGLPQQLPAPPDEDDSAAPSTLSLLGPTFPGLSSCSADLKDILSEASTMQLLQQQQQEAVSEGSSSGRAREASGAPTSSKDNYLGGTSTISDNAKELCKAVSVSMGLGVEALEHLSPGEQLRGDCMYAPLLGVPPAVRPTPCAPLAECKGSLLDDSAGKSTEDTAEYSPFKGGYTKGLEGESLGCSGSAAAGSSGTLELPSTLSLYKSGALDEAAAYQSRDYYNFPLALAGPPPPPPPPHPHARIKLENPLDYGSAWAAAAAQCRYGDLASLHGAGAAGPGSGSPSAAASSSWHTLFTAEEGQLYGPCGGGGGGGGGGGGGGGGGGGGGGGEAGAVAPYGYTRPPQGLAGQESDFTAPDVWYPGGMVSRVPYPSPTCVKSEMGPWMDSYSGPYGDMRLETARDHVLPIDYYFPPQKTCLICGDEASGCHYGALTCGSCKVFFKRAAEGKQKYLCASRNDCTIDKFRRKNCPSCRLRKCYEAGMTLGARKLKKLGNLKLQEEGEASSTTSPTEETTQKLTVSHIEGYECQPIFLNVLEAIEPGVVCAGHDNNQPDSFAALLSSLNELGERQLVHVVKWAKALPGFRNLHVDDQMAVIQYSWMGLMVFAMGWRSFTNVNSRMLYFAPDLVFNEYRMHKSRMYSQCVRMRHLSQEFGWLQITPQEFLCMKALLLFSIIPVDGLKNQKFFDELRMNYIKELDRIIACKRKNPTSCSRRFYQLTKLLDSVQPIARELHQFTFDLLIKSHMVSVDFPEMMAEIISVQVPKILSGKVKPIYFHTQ

Homo sapiens [8] = species on record: Homo sapiens; assay: Selectivity ratio of Ki for progesterone receptor (unknown origin) to Ki for glucocorticoid receptor (unknown origin)
Homo sapiens [9] = species on record: Homo sapiens; assay: Selectivity ratio of Ki for androgen receptor (unknown origin) to Ki for glucocorticoid receptor (unknown origin)

| Efficacy [1] [%] | EC50 (Glucocorticoid receptor [2]) [nM] | Efficacy [3] [%] | Efficacy [4] [%] | EC50 (Glucocorticoid receptor [5]) [nM] | EC50 (Glucocorticoid receptor [6]) [nM] | Ki (Glucocorticoid receptor [7]) [nM] | Ki (Progesterone receptor) [nM] | Ki (Androgen receptor) [nM] | Ratio Ki (Homo sapiens [8]) | Ratio Ki (Homo sapiens [9]) | Compound |
| --- | --- | --- | --- | --- | --- | --- | --- | --- | --- | --- | --- |
| < 30 | > 10000 | < 30 | 35 | 617 | > 5000 | 13 | – | – | – | – | CC(C)(C(=O)Nc1nncs1)[C@H](c1ccccc1)c1ccc2[nH]ncc2c1 |
| – | – | – | – | – | – | – | 214 | 243 | – | – | CC(C(=O)Nc1nncs1)[C@@H](c1ccccc1)c1ccc2c(cnn2-c2ccc(F)cc2)c1 (single isomer, unassigned; diastereomer 2) |
| 66 | 132 | 87 | 96 | 45 | 49 | 5.7 | – | – | – | – | CC(C)CCn1ncc2cc(C(c3ccccc3)C(C)(C)C(=O)Nc3nncs3)ccc21 (racemic) |
| 59 | 435 | 81 | 56 | 400 | 58 | 7.9 | – | – | – | – | CC(C)(C(=O)Nc1nccs1)[C@H](c1ccccc1)c1ccc2c(cnn2-c2ccc(F)cc2)c1 |
| – | – | – | – | – | – | – | 22 | > 4170 | – | – | CC(C(=O)Nc1nncs1)[C@@H](c1ccccc1)c1ccc2c(cnn2-c2ccc(F)cc2)c1 (single isomer, unassigned; diastereomer 3) |
| – | – | – | 60 | 18 | – | – | 109 | 2510 | 10 | > 1000 | CCCC(c1ccc2c(cnn2-c2ccc(F)cc2)c1)C(C)(C)C(=O)Nc1nncs1 (racemic) |
